{
  "source": "ChEMBL document CHEMBL4842318",
  "about": "“A γ-lactam siderophore antibiotic effective against multidrug-resistant Pseudomonas aeruginosa, Klebsiella pneumoniae, and Acinetobacter spp” (Eur J Med Chem, 2021)",
  "key": {"[1]": {"experiment": "Substrate activity at NDM1 (unknown origin) assessed as Kcat by measuring hydrolysis by spectrophotometry", "assay_type": "ADME", "how_it_was_run": "(§1)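 Substrate hydrolysis (600 μM start) followed at 336 nm (Δε336 = −4362 M−1 cm−1, 0.2 cm cuvette) to completion; velocities over 10 s intervals along progress curve; Km, Vmax from double reciprocal plot, kcat = Vmax/[E].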"}, "Acinetobacter baumannii [2]": {"tested_on": "Acinetobacter baumannii", "experiment": "Antibacterial activity against carbapenem resistant Acinetobacter baumannii isolate PR-423 assessed as inhibition of bacterial growth in presence of 20 ug/ml sulbactam by microdilution method", "assay_type": "functional", "details": "dose 20 µg/ml"}, "[3]": {"target": "Penicillin-binding protein 3 (Pseudomonas aeruginosa, UniProt Q51504)", "sequence (Q51504 whole entry)": "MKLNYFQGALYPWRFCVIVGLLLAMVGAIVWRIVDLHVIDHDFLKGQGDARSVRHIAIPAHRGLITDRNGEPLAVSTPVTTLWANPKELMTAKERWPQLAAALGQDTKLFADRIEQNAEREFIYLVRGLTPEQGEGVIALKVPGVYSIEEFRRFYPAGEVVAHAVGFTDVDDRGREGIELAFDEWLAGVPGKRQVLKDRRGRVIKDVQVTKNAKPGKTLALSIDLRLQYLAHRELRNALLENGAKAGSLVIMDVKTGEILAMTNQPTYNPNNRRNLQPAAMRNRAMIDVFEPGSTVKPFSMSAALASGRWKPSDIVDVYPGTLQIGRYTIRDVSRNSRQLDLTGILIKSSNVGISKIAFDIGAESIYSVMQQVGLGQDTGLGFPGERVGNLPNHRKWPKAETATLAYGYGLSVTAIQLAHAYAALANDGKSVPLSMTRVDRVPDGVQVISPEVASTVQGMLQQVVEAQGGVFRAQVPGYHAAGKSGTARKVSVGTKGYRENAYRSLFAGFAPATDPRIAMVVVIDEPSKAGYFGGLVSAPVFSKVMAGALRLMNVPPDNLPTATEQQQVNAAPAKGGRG", "experiment": "Inhibition of Pseudomonas aeruginosa PBP3 assessed as reduction in fluorescence intensity using Bocillin-protein as fluorescent substrate preincubated for 20 mins measured after 20 mins by SDS PAGE analysis", "how_it_was_run": "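Purified soluble P. aeruginosa PBP3 at 1.6 μM in 10 mM PBS, pH 7.4. Preincubated with increasing compound concentrations for 20 min at 37 °C, then 50 μM Bocillin added for a further 20 min. Stopped with SDS loading dye and 2 min boiling, then run on SDS-PAGE and imaged at 365 nm. IC50 taken as the concentration halving Bocillin-labelled band fluorescence.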"}, "Acinetobacter baumannii [4]": {"tested_on": "Acinetobacter baumannii", "experiment": "Antibacterial activity against carbapenem resistant Acinetobacter baumannii isolate PR-482 assessed as inhibition of bacterial growth at 1:1 compound to sulbactam concentration by microdilution method", "assay_type": "functional", "how_it_was_run": "(§2)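 Iron-depleted (Chelex-treated) cation-adjusted Mueller-Hinton broth microdilution; inoculum 6 × 10^4 cfu/mL. Test agent and sulbactam mixed 1:1 by mass and serially 2-fold diluted together. MIC in μg/mL.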"}, "[5]": {"experiment": "Substrate activity at IMP-1 (unknown origin) assessed as Kcat by measuring hydrolysis by spectrophotometry", "assay_type": "ADME", "how_it_was_run": "as §1"}, "[6]": {"experiment": "Antibacterial activity against carbapenem susceptible Acinetobacter nosocomialis isolate PR-412 assessed as bacterial growth inhibition by microdilution method", "assay_type": "functional", "how_it_was_run": "(§3)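 Broth microdilution MIC in iron-depleted (Chelex resin-treated) cation-adjusted Mueller-Hinton broth, following the protocol used for siderophore-containing antibiotics. Inoculum was lowered to 6 × 10^4 cfu/mL.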"}, "Acinetobacter baumannii [7]": {"tested_on": "Acinetobacter baumannii", "experiment": "Antibacterial activity against carbapenem resistant Acinetobacter baumannii isolate PR-326 assessed as inhibition of bacterial growth at 1:1 compound to sulbactam concentration by microdilution method", "assay_type": "functional", "how_it_was_run": "as §2"}, "[8]": {"experiment": "Plasma concentration in SC dosed CD-1 mouse treated four times at 6 hrs interval measured after 2 hrs", "assay_type": "ADME, organism-based", "how_it_was_run": "(§4)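 CD-1 mice dosed SC at 50 mg/kg. Plasma sampled at 0.167 to 24 h, three individual mice per time point, reported as mean and SD in ng/mL.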"}, "Pseudomonas aeruginosa [9]": {"tested_on": "Pseudomonas aeruginosa", "experiment": "Antibacterial activity against wild type Pseudomonas aeruginosa isolate PR-606 assessed as inhibition of bacterial growth by microdilution method", "assay_type": "functional", "how_it_was_run": "as §3"}, "[10]": {"experiment": "Antibacterial activity against carbapenem susceptible Acinetobacter nosocomialis isolate PR-491 assessed as inhibition of bacterial growth at 1:1 compound to sulbactam concentration by microdilution method", "assay_type": "functional", "how_it_was_run": "(§5)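 Broth microdilution MIC in Chelex-treated, iron-depleted cation-adjusted Mueller-Hinton broth, inoculum 6 × 10^4 cfu/mL. Compound and sulbactam combined 1:1 by mass in a 2-fold dilution series.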"}, "Pseudomonas aeruginosa [11]": {"tested_on": "Pseudomonas aeruginosa", "experiment": "Antibacterial activity against wild type Pseudomonas aeruginosa isolate PR-651 leucine at 533 residue assessed as inhibition of bacterial growth by microdilution method", "assay_type": "functional", "how_it_was_run": "as §3"}, "Acinetobacter baumannii [12]": {"tested_on": "Acinetobacter baumannii", "experiment": "Antibacterial activity against carbapenem resistant Acinetobacter baumannii isolate PR-342 assessed as inhibition of bacterial growth at 1:1 compound to sulbactam concentration by microdilution method", "assay_type": "functional", "how_it_was_run": "as §2"}, "[13]": {"experiment": "Substrate activity at OXA-23 (unknown origin) assessed as Kcat by measuring hydrolysis by spectrophotometry", "assay_type": "ADME"}, "Pseudomonas aeruginosa [14]": {"tested_on": "Pseudomonas aeruginosa", "experiment": "Antibacterial activity against wild type Pseudomonas aeruginosa isolate PR-699 assessed as inhibition of bacterial growth by microdilution method", "assay_type": "functional", "how_it_was_run": "as §3"}, "[15]": {"experiment": "Antibacterial activity against carbapenem susceptible Acinetobacter nosocomialis isolate PR-365 assessed as bacterial growth inhibition by microdilution method", "assay_type": "functional", "how_it_was_run": "as §3"}, "[16]": {"experiment": "Plasma concentration in SC dosed CD-1 mouse treated four times at 6 hrs interval measured after 0.5 hrs", "assay_type": "ADME, organism-based", "how_it_was_run": "as §4"}, "[17]": {"experiment": "Antibacterial activity against carbapenem susceptible Acinetobacter nosocomialis isolate PR-491 assessed as inhibition of bacterial growth in presence of 20 ug/ml sulbactam by microdilution method", "assay_type": "functional", "details": "dose 20 µg/ml", "how_it_was_run": "(§6)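 MIC by broth microdilution using iron-depleted (Chelex-treated) cation-adjusted Mueller-Hinton broth and 6 × 10^4 cfu/mL inoculum. Compound serially diluted with sulbactam held constant at 20 μg/mL.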"}, "Acinetobacter baumannii [18]": {"tested_on": "Acinetobacter baumannii", "experiment": "Antibacterial activity against carbapenem resistant Acinetobacter baumannii isolate PR-384 assessed as inhibition of bacterial growth in presence of 20 ug/ml sulbactam by microdilution method", "assay_type": "functional", "details": "dose 20 µg/ml"}, "Pseudomonas aeruginosa [19]": {"tested_on": "Pseudomonas aeruginosa", "experiment": "Antibacterial activity against Pseudomonas aeruginosa AR-BANK#0229 infected in sc dosed thigh infection mouse model assessed as reduction in CFU treated four times at 6 hrs interval measured at 26 hrs after infection", "assay_type": "functional, organism-based", "how_it_was_run": "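Neutropenic mice (cyclophosphamide) inoculated intramuscularly with 1.02 × 10^6 CFU/mouse. Drug given SC at 50 and 100 mg/kg q6h at 2, 8, 14 and 20 h post-infection. Thighs harvested at 26 h and weighed. Thigh CFU/g compared with the 2 h baseline (Δ reported) and with vehicle, using one-way ANOVA with Dunnett's test.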"}, "Acinetobacter baumannii [20]": {"tested_on": "Acinetobacter baumannii", "experiment": "Antibacterial activity against carbapenem resistant Acinetobacter baumannii isolate PR-326 assessed as inhibition of bacterial growth in presence of 20 ug/ml sulbactam by microdilution method", "assay_type": "functional", "details": "dose 20 µg/ml"}, "Acinetobacter baumannii [21]": {"tested_on": "Acinetobacter baumannii", "experiment": "Antibacterial activity against carbapenem resistant Acinetobacter baumannii isolate PR-399 assessed as inhibition of bacterial growth at 1:1 compound to sulbactam concentration by microdilution method", "assay_type": "functional", "how_it_was_run": "as §2"}, "Pseudomonas aeruginosa [22]": {"tested_on": "Pseudomonas aeruginosa", "experiment": "Antibacterial activity against wild type Pseudomonas aeruginosa isolate PR-604 assessed as inhibition of bacterial growth by microdilution method", "assay_type": "functional", "how_it_was_run": "as §3"}, "Acinetobacter baumannii [23]": {"tested_on": "Acinetobacter baumannii", "experiment": "Antibacterial activity against carbapenem resistant Acinetobacter baumannii isolate PR-401 assessed as inhibition of bacterial growth in presence of 20 ug/ml sulbactam by microdilution method", "assay_type": "functional", "details": "dose 20 µg/ml"}, "Acinetobacter baumannii [24]": {"tested_on": "Acinetobacter baumannii", "experiment": "Antibacterial activity against carbapenem resistant Acinetobacter baumannii isolate PR-326 assessed as bacterial growth inhibition by microdilution method", "assay_type": "functional", "how_it_was_run": "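Broth microdilution in Chelex-treated, iron-depleted cation-adjusted Mueller-Hinton broth, following the protocol used for siderophore-containing antibiotics; inoculum lowered to 6 × 10^4 cfu/mL; MIC read as growth inhibition, in μg/mL.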"}, "Acinetobacter baumannii [25]": {"tested_on": "Acinetobacter baumannii", "experiment": "Antibacterial activity against carbapenem resistant Acinetobacter baumannii isolate PR-314 assessed as inhibition of bacterial growth at 1:1 compound to sulbactam concentration by microdilution method", "assay_type": "functional", "how_it_was_run": "as §2"}, "[26]": {"experiment": "Antibacterial activity against carbapenem susceptible Acinetobacter nosocomialis isolate PR-412 assessed as inhibition of bacterial growth in presence of 20 ug/ml sulbactam by microdilution method", "assay_type": "functional", "details": "dose 20 µg/ml", "how_it_was_run": "as §6"}, "[27]": {"experiment": "Antibacterial activity against carbapenem susceptible Acinetobacter nosocomialis isolate PR-365 assessed as inhibition of bacterial growth at 1:1 compound to sulbactam concentration by microdilution method", "assay_type": "functional", "how_it_was_run": "as §5"}, "[28]": {"experiment": "Antibacterial activity against carbapenem susceptible Acinetobacter nosocomialis isolate PR-362 assessed as inhibition of bacterial growth in presence of 20 ug/ml sulbactam by microdilution method", "assay_type": "functional", "details": "dose 20 µg/ml", "how_it_was_run": "as §6"}, "Acinetobacter baumannii [29]": {"tested_on": "Acinetobacter baumannii", "experiment": "Antibacterial activity against carbapenem susceptible Acinetobacter baumannii isolate PR-434 assessed as bacterial growth inhibition by microdilution method", "assay_type": "functional", "how_it_was_run": "as §3"}, "Acinetobacter baumannii [30]": {"tested_on": "Acinetobacter baumannii", "experiment": "Antibacterial activity against carbapenem susceptible Acinetobacter baumannii isolate PR-340 assessed as bacterial growth inhibition by microdilution method", "assay_type": "functional", "how_it_was_run": "as §3"}},
  "data": [
    {"smiles": "CC(C)(O/N=C(\\C(=O)N[C@H]1CN2CC(C(=O)NCCN3C(=O)c4cc(O)c(O)cc4C3=O)=C(C(=O)O)N2C1=O)c1nc(N)sc1Cl)C(=O)O", "values": [
      {"measurement": "Kcat", "setting": "[1]", "value": 35, "unit": "s⁻¹"},
      {"measurement": "MIC", "setting": "Acinetobacter baumannii [2]", "value": "≤ 0.25", "unit": "µg/mL"},
      {"measurement": "IC50", "setting": "[3]", "value": 5, "unit": "µM"},
      {"measurement": "MIC", "setting": "Acinetobacter baumannii [4]", "value": "> 16", "unit": "µg/mL"},
      {"measurement": "Kcat", "setting": "[5]", "value": 5, "unit": "s⁻¹"},
      {"measurement": "MIC", "setting": "[6]", "value": "> 16", "unit": "µg/mL"},
      {"measurement": "MIC", "setting": "Acinetobacter baumannii [7]", "value": 2, "unit": "µg/mL"},
      {"measurement": "concentration at 2 h", "setting": "[8]", "value": 3070, "unit": "ng/mL"},
      {"measurement": "MIC", "setting": "Pseudomonas aeruginosa [9]", "value": "> 16", "unit": "µg/mL"},
      {"measurement": "MIC", "setting": "[10]", "value": 0.5, "unit": "µg/mL"},
      {"measurement": "MIC", "setting": "Pseudomonas aeruginosa [11]", "value": "> 16", "unit": "µg/mL"},
      {"measurement": "MIC", "setting": "Acinetobacter baumannii [12]", "value": "> 16", "unit": "µg/mL"},
      {"measurement": "Kcat", "setting": "[13]", "value": "Nottraceable"},
      {"measurement": "MIC", "setting": "Pseudomonas aeruginosa [14]", "value": "> 16", "unit": "µg/mL"},
      {"measurement": "MIC", "setting": "[15]", "value": "> 16", "unit": "µg/mL"},
      {"measurement": "concentration at 0.5 h", "setting": "[16]", "value": 16200, "unit": "ng/mL"},
      {"measurement": "MIC", "setting": "[17]", "value": "≤ 0.25", "unit": "µg/mL"},
      {"measurement": "MIC", "setting": "Acinetobacter baumannii [18]", "value": "> 16", "unit": "µg/mL"},
      {"measurement": "Activity", "setting": "Pseudomonas aeruginosa [19]", "value": "Dose-Dependent Effect"},
      {"measurement": "MIC", "setting": "Acinetobacter baumannii [20]", "value": "≤ 0.25", "unit": "µg/mL"},
      {"measurement": "MIC", "setting": "Acinetobacter baumannii [21]", "value": 16, "unit": "µg/mL"},
      {"measurement": "MIC", "setting": "Pseudomonas aeruginosa [22]", "value": "≤ 0.25", "unit": "µg/mL"},
      {"measurement": "MIC", "setting": "Acinetobacter baumannii [23]", "value": "≤ 0.25", "unit": "µg/mL"},
      {"measurement": "MIC", "setting": "Acinetobacter baumannii [24]", "value": "> 16", "unit": "µg/mL"},
      {"measurement": "MIC", "setting": "Acinetobacter baumannii [25]", "value": 4, "unit": "µg/mL"},
      {"measurement": "MIC", "setting": "[26]", "value": "≤ 0.25", "unit": "µg/mL"},
      {"measurement": "MIC", "setting": "[27]", "value": "≤ 0.25", "unit": "µg/mL"},
      {"measurement": "MIC", "setting": "[28]", "value": "≤ 0.25", "unit": "µg/mL"},
      {"measurement": "MIC", "setting": "Acinetobacter baumannii [29]", "value": "> 16", "unit": "µg/mL"},
      {"measurement": "MIC", "setting": "Acinetobacter baumannii [30]", "value": "> 16", "unit": "µg/mL"}
    ]}
  ]
}
